Experimental findings from ChEMBL document CHEMBL3352241, “Design, synthesis and pharmacological evaluation of chalcone derivatives as acetylcholinesterase inhibitors” (Bioorg Med Chem, 2014) are described below.

A value given as a limit tells only on which side of the number the result lay.

For data set [1], the target named is T1, Acetylcholinesterase (Homo sapiens, UniProt P22303). Nature of the data set: Non-competitive inhibition of AChE (unknown origin) incubated for 25 mins by Lineweaver-Burk plot analysis.
Data set [2] has as its target Cholinesterase (Homo sapiens, UniProt P06276). Nature of the data set: Inhibition of BuChE (unknown origin) using butyrylthiocholine iodide as substrate incubated for 25 mins by Ellman's method. An outline of the steps:
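Ellman spectrophotometric assay, slightly modified. Compounds were dissolved in tween 80 (0.06% final per reaction), then diluted in 2% tween 80–water. The enzyme, substrate (acetylthiocholine iodide for AChE, butyrylthiocholine iodide for BuChE) and compound were incubated in Na2HPO4/NaH2PO4 buffer pH 8.0 at 30 °C for 25 min. IC50 was calculated by the Bliss method and reported as mean ± SD.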
On the technique in general: Ellman's reagent forms a yellow product with free thiols.

In data set [3] the target is T1, Acetylcholinesterase. Nature of the data set: Inhibition of AChE (unknown origin) using acetylthiocholine iodide as substrate incubated for 25 mins by Ellman's method. An outline of the steps:
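Ellman spectrophotometric assay, slightly modified. Compounds were dissolved in tween 80 (0.06% final per reaction), then diluted in 2% tween 80–water. The enzyme, substrate (acetylthiocholine iodide for AChE, butyrylthiocholine iodide for BuChE) and compound were incubated in Na2HPO4/NaH2PO4 buffer pH 8.0 at 30 °C for 25 min. The reaction was stopped with 20% SDS, 10 mmol/L DTNB was added, and absorbance was read at 412 nm. Five concentrations per compound, in triplicate, spanned 20–80% inhibition. IC50 was calculated by the Bliss method and reported as mean ± SD.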

Data set [4] addresses T1, Acetylcholinesterase. The data set is described as follows: Competitive inhibition of AChE (unknown origin) incubated for 25 mins by Lineweaver-Burk plot analysis.
For data set [5], the target named is Cholinesterases; ACHE & BCHE (Homo sapiens) (UniProt P06276+P22303). Nature of the data set: Selectivity ratio of IC50 for BChE (unknown origin) to IC50 for AChE (unknown origin).
A short description of data set [6]: Octanol-water partition coefficient, log P of the compound at pH 7.4 by classical shake-flask method. It counts as physicochemical.

T1 sequence (P22303 whole entry): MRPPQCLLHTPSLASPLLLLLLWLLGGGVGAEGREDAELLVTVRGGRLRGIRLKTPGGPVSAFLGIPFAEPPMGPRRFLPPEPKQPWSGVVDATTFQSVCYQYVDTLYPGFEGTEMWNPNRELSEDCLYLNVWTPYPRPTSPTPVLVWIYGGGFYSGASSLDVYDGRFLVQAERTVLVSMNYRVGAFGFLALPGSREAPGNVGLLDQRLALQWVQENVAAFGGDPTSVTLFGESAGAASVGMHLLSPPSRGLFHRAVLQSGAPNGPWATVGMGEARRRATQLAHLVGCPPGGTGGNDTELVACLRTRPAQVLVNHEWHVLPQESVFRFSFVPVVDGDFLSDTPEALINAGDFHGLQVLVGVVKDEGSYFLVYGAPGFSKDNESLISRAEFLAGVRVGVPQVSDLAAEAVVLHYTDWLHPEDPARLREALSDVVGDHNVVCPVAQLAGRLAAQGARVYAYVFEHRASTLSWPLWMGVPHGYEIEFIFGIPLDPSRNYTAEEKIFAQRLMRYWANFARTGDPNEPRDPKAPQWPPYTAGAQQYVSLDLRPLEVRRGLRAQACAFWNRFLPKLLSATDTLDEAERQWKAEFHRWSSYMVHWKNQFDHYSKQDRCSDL
Chain of Cholinesterases; ACHE & BCHE (Homo sapiens) (P06276 whole entry, looked up): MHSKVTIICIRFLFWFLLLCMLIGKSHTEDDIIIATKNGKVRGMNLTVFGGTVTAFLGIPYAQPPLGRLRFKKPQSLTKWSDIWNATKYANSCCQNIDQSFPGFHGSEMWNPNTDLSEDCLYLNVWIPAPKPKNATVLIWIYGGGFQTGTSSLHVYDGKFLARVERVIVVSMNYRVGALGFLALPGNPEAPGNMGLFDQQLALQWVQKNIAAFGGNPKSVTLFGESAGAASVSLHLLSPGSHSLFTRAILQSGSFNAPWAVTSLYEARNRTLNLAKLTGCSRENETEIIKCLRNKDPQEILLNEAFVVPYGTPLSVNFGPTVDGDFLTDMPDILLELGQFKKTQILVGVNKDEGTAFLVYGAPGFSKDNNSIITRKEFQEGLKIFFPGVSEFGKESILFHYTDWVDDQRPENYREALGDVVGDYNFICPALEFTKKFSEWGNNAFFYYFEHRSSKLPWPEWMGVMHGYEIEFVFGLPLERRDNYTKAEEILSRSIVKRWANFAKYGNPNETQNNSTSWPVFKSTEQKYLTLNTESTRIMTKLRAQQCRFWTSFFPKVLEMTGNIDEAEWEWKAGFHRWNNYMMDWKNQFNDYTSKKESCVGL
Chain of Cholinesterases; ACHE & BCHE (Homo sapiens) (P22303 whole entry, looked up): as the sequence (P22303 whole entry) above
Chain of Cholinesterase (P06276 whole entry): as the sequence (P06276 whole entry, looked up) above

As for `CN(C)CCOc1ccc(C(=O)/C=C/c2ccccc2)cc1`, the Ki (usually the dissociation constant of the complex between target and ligand, obtained from inhibition or displacement) was determined as 3.52 µM in data set [1] and 7.99 µM in data set [4]. For the same compound, the concentration for half-maximal inhibition (IC50) (commonly the midpoint of a concentration-inhibition curve) in data set [2] came to 20.4 µM; in data set [3], 4.68 µM. Also, in data set [5], the Ratio IC50 is 4.35. In addition, in data set [6], the logD (as a rule, the decadic logarithm of the distribution of all forms, ionised or not, between an organic phase and buffer at a given pH) came out at 1.49.
For `CN(C)CCCCCCOc1ccc(C(=O)/C=C/c2ccccc2)cc1`, the values for the IC50 in data set [2] and in data set [3] were 10.4 µM and 14.2 µM, respectively. In addition, the Ratio IC50 in data set [5] turned out to be 0.73. Further, in data set [6], the log distribution coefficient (logD) is 1.8.
Take `CCN(CC)CCCCCCOc1ccc(C(=O)/C=C/c2ccccc2)cc1`: the values for the half-inhibitory concentration (IC50) in data set [2] and in data set [3] were 18.5 µM and 50.4 µM, respectively. Further, in data set [5], the Ratio IC50 was determined as 0.37. In addition, the logD in data set [6] amounted to 1.91.
Taken in the same sequence, the figures for `CCN(CC)CCCCOc1ccc(C(=O)/C=C/c2ccccc2)cc1` were 10.2 µM, 23.2 µM, 0.44 and 1.74.
Take `CN(C)CCCCOc1ccc(C(=O)/C=C/c2ccccc2)cc1`: the IC50 in data set [2] is 11.8 µM; in data set [3] it was 8.95 µM. Further, the Ratio IC50 in data set [5] came to 1.32. The logD in data set [6] turned out to be 1.64.
For the compound `CCCN(CCC)CCCCCCOc1ccc(C(=O)/C=C/c2ccccc2)cc1`, the IC50 came out at 40.7 µM in data set [2] and 44.1 µM in data set [3]. Moreover, the Ratio IC50 in data set [5] was 0.92. In data set [6], this compound yielded a logD of 2.07.
On to `CCCCN(CCCC)CCOc1ccc(C(=O)/C=C/c2ccccc2)cc1`, for which the IC50 turned out to be 279 µM in data set [2] and 253 µM in data set [3]. The Ratio IC50 in data set [5] was found to be 1.1. The same compound had a logD in data set [6] of 2.
Taken in the same sequence, the figures for `CCCN(CCC)CCOc1ccc(C(=O)/C=C/c2ccccc2)cc1` were 52.6 µM, 64.5 µM, 0.81 and 1.86.
In the case of `CCCN(CCC)CCCOc1ccc(C(=O)/C=C/c2ccccc2)cc1`, the IC50 in data set [2] was determined as 10.1 µM; in data set [3], 24.6 µM. Also, the Ratio IC50 in data set [5] was 0.41. Moreover, the logD in data set [6] was 1.91.
Consider `CCN(CC)CCCCCOc1ccc(C(=O)/C=C/c2ccccc2)cc1`, for which the half-inhibitory concentration (IC50) in data set [2] amounted to 26.3 µM; in data set [3] it was 34.1 µM. The Ratio IC50 in data set [5] is 0.77. The same compound gave a logD in data set [6] of 1.84.
As to `CCCCN(CCCC)CCCCCCOc1ccc(C(=O)/C=C/c2ccccc2)cc1`, the IC50 is 75.1 µM in data set [2] and 163 µM in data set [3]. In addition, the Ratio IC50 in data set [5] was 0.46. The same compound registered a logD in data set [6] of 2.19.
As for `CCCCN(CCCC)CCCOc1ccc(C(=O)/C=C/c2ccccc2)cc1`, the IC50 came to 68.3 µM in data set [2] and 152 µM in data set [3]. Besides, in data set [5], the Ratio IC50 worked out at 0.45. This compound also had a pH-dependent lipophilicity (logD) in data set [6] of 2.06.
For `CCCN(CCC)CCCCCOc1ccc(C(=O)/C=C/c2ccccc2)cc1`, the IC50 turned out to be 39.7 µM in data set [2] and 29.5 µM in data set [3]. In data set [5], the Ratio IC50 stood at 2.09. The compound also yielded a logD in data set [6] of 2.01.
Taken in the same sequence, the figures for `CN(C)CCCCCOc1ccc(C(=O)/C=C/c2ccccc2)cc1` were 17.4 µM, 13.1 µM, 1.33 and 1.73.
Turning to `CCCN(CCC)CCCCOc1ccc(C(=O)/C=C/c2ccccc2)cc1`, the figures for the IC50 in data set [2] and in data set [3] were 8.84 µM and 5.91 µM, respectively. The Ratio IC50 in data set [5] stood at 1.5. The compound also returned a logD in data set [6] of 1.95.
With `CCN(CC)CCOc1ccc(C(=O)/C=C/c2ccccc2)cc1`, the IC50 worked out at 31.6 µM in data set [2] and 7.63 µM in data set [3]. For the same compound, in data set [5], the Ratio IC50 was 4.14. In data set [6], this compound yielded a log distribution coefficient (logD) of 1.61.
Regarding `CN(C)CCCOc1ccc(C(=O)/C=C/c2ccccc2)cc1`, the IC50 was 32.3 µM in data set [2] and 10.5 µM in data set [3]. In addition, the Ratio IC50 in data set [5] was 3.08. Moreover, the logD in data set [6] came to 1.59.
As for `CCCCN(CCCC)CCCCCOc1ccc(C(=O)/C=C/c2ccccc2)cc1`, the values for the half-inhibitory concentration (IC50) in data set [2] and in data set [3] were 96.9 µM and 76.9 µM, respectively. This compound also displayed a logD in data set [6] of 2.14.
Regarding `CCN(CC)CCCOc1ccc(C(=O)/C=C/c2ccccc2)cc1`, the IC50 in data set [2] came out at 20.1 µM; in data set [3] it was 22.5 µM. Moreover, the Ratio IC50 in data set [5] was found to be 0.89. Further, the log distribution coefficient (logD) in data set [6] is 1.71.
Take `CCCCN(CCCC)CCCCOc1ccc(C(=O)/C=C/c2ccccc2)cc1`: the IC50 turned out to be 41.9 µM in data set [2] and 21.9 µM in data set [3]. Moreover, in data set [5], the Ratio IC50 turned out to be 1.91. The same compound gave a logD in data set [6] of 2.09.
With `O=C(/C=C/c1ccccc1)c1ccc(O)cc1` [4'-HYDROXYCHALCONE], the IC50 in data set [2] and in data set [3] was above 500 µM in each case.
